Bioassay records as filed in PubChem BioAssay.
CHOP inh – inhibitors of CHOP induction in ER stress response | inhibition, % at 10 µM | 3.8% of 220,000 active | CHO-K1 CHOP-promoter luciferase, tunicamycin-induced, 15-18 h | AID 2732;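 active means compounds that reduced the stress-induced luciferase reporter signal by more than about 70% of percent inhibition, limit read from the data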
T cruzi inh – blocks replication of Trypanosoma cruzi | T. cruzi beta-gal in NIH3T3, luminescence, 90 h | inhibition, % (test concentration not listed) | 1.4% of 300,000 active;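 active means mean inhibition across valid replicates above about 55%, limit read from the data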;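 further: signal also drops with host cell toxicity which is not excluded here; higher percent means less beta-gal luminescence so fewer parasites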
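Material: NIH/3T3 host cells with β-galactosidase reporter T. cruzi; Input: 5,000 host fibroblasts per well; Medium: DMEM, 2% fetal bovine serum; Compound: 50 nL DMSO compound solution per well; Schedule: 3 h host attachment, then at least 90 h co-culture; Detection: luminescent β-galactosidase signal after 60 min lysis.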
L major viab – reduces viability of Leishmania major promastigotes. resazurin fluorescence viability. inhibition, % at 10 µM. 9% of 200,000 active; in the data active means inhibition above about 50%;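 further: promastigotes grown with compound for 44 hours at 28 °C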
Dynein cargo inh – dynein cargo transport inhibition. 3617.4 mouse cells, GR-EGFP nuclear translocation imaging; test concentration mostly 20 µM; stimulated with dexamethasone, 1 µM; active compounds read low. z-score, hits read low. 0.47% of 220,000 active;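 active means plate z-score of nuclear minus cytoplasmic receptor signal below a set negative limit, without overly bright fluorescence or cell loss, cut at about -3.5 in these data, passing the limit was not always enough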;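 further: z-score of nuclear minus cytoplasmic ring GR-EGFP intensity difference per well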
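Schedule: 48 h induction, then 1 h compound, then 30 min agonist, 37 °C. Buffer or medium: tetracycline-free induction medium containing charcoal-stripped FBS. Reagent: 1.0 µM final dexamethasone stimulus. Evaluation: nuclear versus cytoplasmic GR-EGFP signal, averaged per well. Signal: high-content fluorescence imaging after fixation.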
UPR CHOP act – activators of apoptotic arm of unfolded protein response (CHOP); CHO-CHOP luciferase reporter, UPR activation, luminescence; percent of tunicamycin response over DMSO baseline; activation, % at 10 µM; 0.34% of 330,000 active;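 active means at 10 µM dose, activation of 40% or more, normalized to positive control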
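System: CHO CHOP reporter cells. Amount: 500 cells per well. Buffer or medium: F12 medium, 10% FBS. Compound dosing: one dose, 10 µM in 0.5% DMSO. Incubation: 6 h compound exposure at 37 °C after overnight seeding. Technique: Steady-Glo luciferase luminescence. Benchmarks: tunicamycin and DMSO controls.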
UPR XBP1 act – adaptive UPR (XBP1) activation. CHO-XBP1 luciferase reporter, IRE1-XBP1 UPR activation, luminescence; percent of tunicamycin response, DMSO as zero. activation, % at 20 µM. 0.33% of 330,000 active;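 active means versus positive control, 20 µM dose yields 30% or more activation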
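Material: CHO cell line with stable XBP1 luciferase reporter; buffer or medium: F12 medium containing 10% fetal bovine serum; compound: single point, 20 µM final compound, 1% DMSO; incubation: 6 h treatment, 37 °C; measured by: glow luminescence from Steady-Glo reagent; evaluation: activation, % of tunicamycin; control set: tunicamycin high, DMSO low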
Numbers stand for hits; . = inactive; / = no result given. The sample as a whole holds a higher share of hits than the screen did.

SMILES	CHOP inh	T cruzi inh	L major viab	Dynein cargo inh	UPR CHOP act	UPR XBP1 act
Cc1ccccc1CN1CCN(c2ccc(S(=O)(=O)N3CCCC3)cn2)CC1	/	/	/	/	.	.
CC(C)(C)c1cc(NCCCn2ccnc2)n2ncc(-c3ccccc3)c2n1	.	.	/	.	.	.
CC(Oc1ccc(Cl)cc1Cl)C(=O)NCCC1=CCCCC1 (stereo not drawn)	90	.	.	.	.	.
CCCC[n+]1ccn(-c2nc3ccccc3nc2[N-]S(=O)(=O)c2ccccc2)c1	.	.	54	.	.	.
CC(=O)c1ccc(OCCOc2ccc(C#N)cc2)cc1	.	.	/	.	.	.
CCc1ccc(NC(=O)C(C)OC(=O)c2ccc(N3CCCC3)c([N+](=O)[O-])c2)cc1 (stereo not drawn)	.	.	.	.	.	.
Cc1cccc2c(N=Nc3ccc(S(=O)(=O)Nc4ccc(Cl)cc4)cc3[N+](=O)[O-])c(O)[nH]c12	.	.	53	.	.	.
O=C(N/N=C/c1ccc[nH]1)c1ccc([N+](=O)[O-])cc1	.	.	79.1	.	.	.
COc1cc(OC)c(OC)cc1CNC(=O)CCN1C(=O)c2cccc([N+](=O)[O-])c2C1=O	/	.	/	/	.	.
CCOc1ccc(N(C(=O)/C=C/C(=O)Nc2cc(C)on2)C(C(=O)NC2CCCC2)c2ccccc2C)cc1 (stereo not drawn)	.	.	87	.	.	.
COc1cc(Cl)c(S(=O)(=O)NCCCN2CCOCC2)cc1Cl	.	.	93.1	.	.	.
O=C1C(=O)N(CCCN2CCOCC2)C(c2ccc([N+](=O)[O-])cc2)/C1=C(/O)c1ccc2c(c1)OCO2 (stereo not drawn)	/	.	/	/	.	.
CCCN=C(C)c1c(-c2ccccc2)[nH]n(-c2nc3ccccc3s2)c1=O	72	.	.	.	.	.
CCOc1ccccc1-n1nnnc1SCC(=O)N1CCCC1=O	/	/	/	/	.	.
O=C(c1ccc2c3c(cccc13)CC2)C1CCCN(C(=O)c2cccnc2)C1 (stereo not drawn)	.	.	.	.	.	.
COc1ccccc1N1CCN(CCCNC(=O)C2CCCN(c3ncnc4c3nc3n4CCCCC3)C2)CC1 (stereo not drawn)	/	.	/	/	.	.
O=C(c1ccc(Cl)c([N+](=O)[O-])c1)N1CCN(Cc2ccc3c(c2)OCO3)CC1	.	.	82.1	.	.	.
CSCCC(=O)N1CCCC(N(C)CCc2ccccc2)C1 (stereo not drawn)	/	.	/	/	.	.
COc1ccc(NC(=O)Nc2nc3c(s2)CCCC3)cc1	.	.	54	.	.	.
Cc1cccc(C)c1NC(=O)NC1(C(=O)N2CCOCC2)CCCCC1	.	.	.	.	.	.
Cc1cccc(Nc2nc(-c3ccc(F)cc3)cs2)n1	/	.	/	/	.	.
CN(CC(=O)Nc1ccccc1Cl)CC(=O)c1c(N)n(Cc2ccccc2)c(=O)n(C)c1=O	/	/	/	/	.	.
CCOc1ccc(CN2CCN(Cc3[nH]c4ccccc4c3C)CC2CCO)cc1 (stereo not drawn)	.	.	77	.	.	.
CCOc1ccc(N2C(=O)CS/C2=N/NC(=O)COc2ccc3ccccc3c2)cc1	.	.	99	.	.	.
CCOC(=O)C1CCCN(CC(O)COc2ccc(OC)cc2C(C)(C)C)C1 (stereo not drawn)	.	.	.	.	.	.
SMILES	CHOP inh	T cruzi inh	L major viab	Dynein cargo inh	UPR CHOP act	UPR XBP1 act
CCN1CCN(c2cc(C)c3cc(NC(=S)N4CCN(c5ccccc5F)CC4)ccc3n2)CC1	.	.	99.1	.	.	.
COC(=O)c1c(N)c(C#N)c2n1CCCCC2	.	.	.	.	.	.
C=CCn1c(C)cc(-c2csc(NCC)n2)c1C	.	.	.	.	.	.
CCN(CC)S(=O)(=O)c1cc(NS(=O)(=O)c2cccc(Cl)c2)ccc1C	.	.	65	.	.	.
C=CCN1C(c2ccc(Br)cc2)=CS/C1=C(/C#N)c1nnc(N2CCOCC2)n1-c1ccccc1	.	.	56	.	.	.
CCOC(=O)c1c(OCC)[nH]c2ccc(O)cc12	72.5	.	.	.	.	.
CCCn1c(NC(=O)C2CCN(C(=O)c3ccccc3C)CC2)nc2ccccc21	/	.	/	/	.	.
COc1ccc(COC(=O)c2cccc(S(=O)(=O)N3CCN(C(C)=O)CC3)c2)cc1	/	.	/	/	.	.
NC(=O)C1(c2ccccc2)OC1c1ccccc1 (stereo not drawn)	/	.	/	/	.	.
O=[N+]([O-])c1cccc(-c2ccc(CN3CCCCC3)o2)c1	/	.	/	/	.	.
C=CCn1c(=NC(=O)C2CCCCC2)sc2cc(NC(C)=O)ccc21	.	.	80	.	.	.
CC1CC2(CCCC2)Nc2ccc(F)cc21 (stereo not drawn)	/	.	/	/	.	.
CC(=S)/C=C1\Sc2ccccc2N1C	.	69.1	99.2	.	.	.
O=C(Cn1c(=O)n(-c2ccccc2)c(=O)c2oc3ccccc3c21)Nc1ccccc1	.	.	.	.	.	.
CCN1C(=O)[C@H]2[C@@H](c3ccc(-c4ccc(C(C)=O)cc4)cc3)N3CCCC[C@@]3(C(=O)OC)[C@H]2C1=O	/	.	/	/	.	.
